From ChEMBL document CHEMBL4196113, “Discovery of a First-in-Class Gut-Restricted RET Kinase Inhibitor as a Clinical Candidate for the Treatment of IBS” (ACS Med Chem Lett, 2018)
Values after ≈ are worked out from the molar mass of the structure shown. Each block holds one compound with its values, some of them ahead of it. Active and inactive are the calls of the source. The calls are words filed in the database; no cut-off is given here.

Tests used:
Salmonella typhimurium = experiment: Genotoxicity in Salmonella typhimurium TA98 by Ames test; format: toxicity, organism-based; conditions: salmonella enterica subsp. enterica serovar typhimurium
[1] = molecular target: Vascular endothelial growth factor receptor 2 (Homo sapiens, UniProt P35968); experiment: Inhibition of human KDR using cisbio TK biotin-peptide as substrate preincubated for 30 mins followed by substrate addition measured after 30 mins by HTRF assay
[2] = Tmax in jejunum of Sprague-Dawley rat at 10 mg/kg, po bid administered 7 doses over 3.5 days; format: ADME, organism-based
Procedure, shortened: (§1)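 Satellite rats from the colonic hypersensitivity dosing regimen received 10 mg/kg orally twice daily, seven doses over 3.5 days. Concentrations were measured in colon contents, duodenum, jejunum, ileum, colon tissue homogenate and plasma. Cmax (ng/mL) and Tmax (h) were taken from the full time–concentration profiles.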

[3] = Tmax in duodenum of Sprague-Dawley rat at 10 mg/kg, po bid administered 7 doses over 3.5 days; format: ADME, organism-based; procedure, shortened: as §1
[4] = Cmax in jejunum of Sprague-Dawley rat at 10 mg/kg, po bid administered 7 doses over 3.5 days; format: ADME, organism-based; set-up: dose 10 mg/kg, route oral; procedure, shortened: as §1
[5] = Solubility of the compound by CLND method; format: physicochemical
Procedure, shortened: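 Kinetic solubility was measured by chemiluminescent nitrogen detection.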

[6] = Solubility of the compound in FaSSIF after 4 hrs; format: physicochemical
Procedure, shortened: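 Solubility was measured in fasted state simulated intestinal fluid after 4 h.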

[7] = Tmax in ileum of Sprague-Dawley rat at 10 mg/kg, po bid administered 7 doses over 3.5 days; format: ADME, organism-based; procedure, shortened: as §1
[8] = AUC in Sprague-Dawley rat at 0.06 mg/kg, iv administered via bolus; format: ADME, organism-based; conditions: in vivo
Procedure, shortened: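 Male Sprague–Dawley rats received a single IV bolus. Compound was formulated as a clear solution at 0.04 mg/mL in DMSO/6% HP-beta-CD (5:95), pH 7. AUC was derived from the plasma concentration–time curve.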

Rattus norvegicus = experiment: Reduction in acetic acid-induced acute visceral afferent neuron sensitization in Sprague-Dawley rat acute colonic hypersensitivity model assessed as decrease in visceromotor response to colorectal distension by measuring number of abdominal contractions at 10 mg/kg, po bid administered for 3.5 days followed by acetic acid induction for 60 mins administered 5 mins post last compound dose and measured for 10 mins; format: functional, organism-based
Procedure, shortened: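 Acetic acid enema at low concentration gave a transient, noninflammatory sensitization of colonic afferents. Colorectal distension then evoked a visceromotor response, scored visually as abdominal contractions. Rats (n = 7 per group) were dosed orally at 10 mg/kg twice daily for 3.5 days and compared with acetic acid/vehicle controls. Analysis used repeated-measure two-way ANOVA with Bonferroni post-test.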

[9] = Cmax in ileum of Sprague-Dawley rat at 10 mg/kg, po bid administered 7 doses over 3.5 days; format: ADME, organism-based; set-up: dose 10 mg/kg, route oral; procedure, shortened: as §1
[10] = molecular target: Proto-oncogene tyrosine-protein kinase receptor Ret (Rattus norvegicus, UniProt G3V9H8); experiment: Binding affinity to RET in Sprague-Dawley rat colon tissue cell lysate using sepharose beads incubated for 45 mins by LC-MS/MS based chemoproteomics assay
Procedure, shortened: (§2)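 Colon tissue was isolated from rats and analysed by kinobead chemoproteomics. Compound competed with the beads for kinase binding. Apparent affinity is reported as pKdapp and converted to Kd.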

[11] = Binding affinity to DDR2 in Sprague-Dawley rat colon tissue cell lysate using sepharose beads incubated for 45 mins by LC-MS/MS based chemoproteomics assay; procedure, shortened: as §2
[12] = Cmax in colon of Sprague-Dawley rat at 10 mg/kg, po bid administered 7 doses over 3.5 days; format: ADME, organism-based; set-up: dose 10 mg/kg, route oral; procedure, shortened: as §1
[13] = Tmax in colon contents of Sprague-Dawley rat at 10 mg/kg, po bid administered 7 doses over 3.5 days; format: ADME, organism-based, Colon content; procedure, shortened: as §1
[14] = Cmax in colon contents of Sprague-Dawley rat at 10 mg/kg, po bid administered 7 doses over 3.5 days; format: ADME, organism-based, Colon content; set-up: dose 10 mg/kg, route oral; procedure, shortened: as §1
[15] = Cmax in plasma of Sprague-Dawley rat at 10 mg/kg, po bid administered 7 doses over 3.5 days; format: ADME, organism-based; set-up: dose 10 mg/kg, route oral; procedure, shortened: as §1
[16] = molecular target: T1, Epithelial discoidin domain-containing receptor 1 (Rattus norvegicus, UniProt Q63474); experiment: Binding affinity to DDR1 in Sprague-Dawley rat colon tissue cell lysate using sepharose beads incubated for 45 mins by LC-MS/MS based chemoproteomics assay; procedure, shortened: as §2
T1 sequence (Q63474 whole entry): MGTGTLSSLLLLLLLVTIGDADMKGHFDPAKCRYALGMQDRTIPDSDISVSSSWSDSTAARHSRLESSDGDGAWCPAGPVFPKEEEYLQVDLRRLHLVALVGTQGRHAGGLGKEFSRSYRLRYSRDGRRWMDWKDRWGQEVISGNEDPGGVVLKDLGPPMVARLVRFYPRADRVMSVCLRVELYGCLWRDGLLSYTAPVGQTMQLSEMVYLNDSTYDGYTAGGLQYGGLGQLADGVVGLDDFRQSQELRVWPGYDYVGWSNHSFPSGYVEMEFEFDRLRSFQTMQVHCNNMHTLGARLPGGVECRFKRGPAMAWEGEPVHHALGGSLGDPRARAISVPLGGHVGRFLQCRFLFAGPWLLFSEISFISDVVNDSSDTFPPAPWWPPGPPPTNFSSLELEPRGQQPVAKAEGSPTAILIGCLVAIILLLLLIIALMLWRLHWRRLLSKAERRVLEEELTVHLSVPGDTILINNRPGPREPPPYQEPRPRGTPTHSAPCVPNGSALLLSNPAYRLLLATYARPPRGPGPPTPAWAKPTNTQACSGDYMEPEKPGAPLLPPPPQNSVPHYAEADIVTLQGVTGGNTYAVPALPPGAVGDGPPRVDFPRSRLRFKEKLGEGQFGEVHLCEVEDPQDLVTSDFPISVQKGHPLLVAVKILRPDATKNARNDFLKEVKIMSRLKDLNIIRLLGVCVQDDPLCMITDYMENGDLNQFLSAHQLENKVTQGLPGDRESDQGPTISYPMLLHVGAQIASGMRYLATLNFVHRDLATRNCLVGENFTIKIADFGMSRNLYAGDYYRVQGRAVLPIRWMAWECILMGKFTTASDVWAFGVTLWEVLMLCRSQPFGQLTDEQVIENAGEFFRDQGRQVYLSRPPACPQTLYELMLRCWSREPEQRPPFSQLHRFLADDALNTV

[17] = Tmax in colon of Sprague-Dawley rat at 10 mg/kg, po bid administered 7 doses over 3.5 days; format: ADME, organism-based; procedure, shortened: as §1
[18] = Cmax in duodenum of Sprague-Dawley rat at 10 mg/kg, po bid administered 7 doses over 3.5 days; format: ADME, organism-based; set-up: dose 10 mg/kg, route oral; procedure, shortened: as §1
[19] = Tmax in plasma of Sprague-Dawley rat at 10 mg/kg, po bid administered 7 doses over 3.5 days; format: ADME, organism-based; procedure, shortened: as §1

Chain of Proto-oncogene tyrosine-protein kinase receptor Ret (G3V9H8 whole entry): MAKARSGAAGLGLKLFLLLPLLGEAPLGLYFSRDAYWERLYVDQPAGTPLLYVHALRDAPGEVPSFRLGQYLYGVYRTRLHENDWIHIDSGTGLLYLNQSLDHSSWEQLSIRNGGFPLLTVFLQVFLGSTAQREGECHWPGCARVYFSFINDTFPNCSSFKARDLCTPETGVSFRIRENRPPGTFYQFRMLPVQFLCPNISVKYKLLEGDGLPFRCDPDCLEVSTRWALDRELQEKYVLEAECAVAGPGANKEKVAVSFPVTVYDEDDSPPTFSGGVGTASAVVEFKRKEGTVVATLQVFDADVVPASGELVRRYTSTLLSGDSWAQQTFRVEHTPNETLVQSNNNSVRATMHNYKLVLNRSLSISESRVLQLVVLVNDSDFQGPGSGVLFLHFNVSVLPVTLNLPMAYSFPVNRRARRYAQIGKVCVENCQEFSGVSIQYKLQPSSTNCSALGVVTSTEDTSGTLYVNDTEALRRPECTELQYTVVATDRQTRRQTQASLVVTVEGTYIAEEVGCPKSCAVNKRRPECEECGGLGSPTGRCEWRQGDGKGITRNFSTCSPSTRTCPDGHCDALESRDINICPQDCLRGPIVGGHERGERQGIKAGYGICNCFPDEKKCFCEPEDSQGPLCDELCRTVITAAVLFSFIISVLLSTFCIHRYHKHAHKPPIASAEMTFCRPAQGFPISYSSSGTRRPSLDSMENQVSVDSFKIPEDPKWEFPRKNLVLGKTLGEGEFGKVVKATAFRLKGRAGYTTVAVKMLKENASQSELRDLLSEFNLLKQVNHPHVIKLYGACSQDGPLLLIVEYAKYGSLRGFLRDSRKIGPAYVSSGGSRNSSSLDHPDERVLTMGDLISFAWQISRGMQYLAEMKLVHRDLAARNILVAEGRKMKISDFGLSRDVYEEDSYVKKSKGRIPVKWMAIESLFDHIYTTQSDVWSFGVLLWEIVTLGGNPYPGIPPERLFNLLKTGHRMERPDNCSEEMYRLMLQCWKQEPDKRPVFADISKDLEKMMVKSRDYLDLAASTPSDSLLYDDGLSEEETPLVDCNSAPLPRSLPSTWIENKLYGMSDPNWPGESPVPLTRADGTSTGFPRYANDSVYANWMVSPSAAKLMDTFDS
Chain of Vascular endothelial growth factor receptor 2 (P35968 whole entry): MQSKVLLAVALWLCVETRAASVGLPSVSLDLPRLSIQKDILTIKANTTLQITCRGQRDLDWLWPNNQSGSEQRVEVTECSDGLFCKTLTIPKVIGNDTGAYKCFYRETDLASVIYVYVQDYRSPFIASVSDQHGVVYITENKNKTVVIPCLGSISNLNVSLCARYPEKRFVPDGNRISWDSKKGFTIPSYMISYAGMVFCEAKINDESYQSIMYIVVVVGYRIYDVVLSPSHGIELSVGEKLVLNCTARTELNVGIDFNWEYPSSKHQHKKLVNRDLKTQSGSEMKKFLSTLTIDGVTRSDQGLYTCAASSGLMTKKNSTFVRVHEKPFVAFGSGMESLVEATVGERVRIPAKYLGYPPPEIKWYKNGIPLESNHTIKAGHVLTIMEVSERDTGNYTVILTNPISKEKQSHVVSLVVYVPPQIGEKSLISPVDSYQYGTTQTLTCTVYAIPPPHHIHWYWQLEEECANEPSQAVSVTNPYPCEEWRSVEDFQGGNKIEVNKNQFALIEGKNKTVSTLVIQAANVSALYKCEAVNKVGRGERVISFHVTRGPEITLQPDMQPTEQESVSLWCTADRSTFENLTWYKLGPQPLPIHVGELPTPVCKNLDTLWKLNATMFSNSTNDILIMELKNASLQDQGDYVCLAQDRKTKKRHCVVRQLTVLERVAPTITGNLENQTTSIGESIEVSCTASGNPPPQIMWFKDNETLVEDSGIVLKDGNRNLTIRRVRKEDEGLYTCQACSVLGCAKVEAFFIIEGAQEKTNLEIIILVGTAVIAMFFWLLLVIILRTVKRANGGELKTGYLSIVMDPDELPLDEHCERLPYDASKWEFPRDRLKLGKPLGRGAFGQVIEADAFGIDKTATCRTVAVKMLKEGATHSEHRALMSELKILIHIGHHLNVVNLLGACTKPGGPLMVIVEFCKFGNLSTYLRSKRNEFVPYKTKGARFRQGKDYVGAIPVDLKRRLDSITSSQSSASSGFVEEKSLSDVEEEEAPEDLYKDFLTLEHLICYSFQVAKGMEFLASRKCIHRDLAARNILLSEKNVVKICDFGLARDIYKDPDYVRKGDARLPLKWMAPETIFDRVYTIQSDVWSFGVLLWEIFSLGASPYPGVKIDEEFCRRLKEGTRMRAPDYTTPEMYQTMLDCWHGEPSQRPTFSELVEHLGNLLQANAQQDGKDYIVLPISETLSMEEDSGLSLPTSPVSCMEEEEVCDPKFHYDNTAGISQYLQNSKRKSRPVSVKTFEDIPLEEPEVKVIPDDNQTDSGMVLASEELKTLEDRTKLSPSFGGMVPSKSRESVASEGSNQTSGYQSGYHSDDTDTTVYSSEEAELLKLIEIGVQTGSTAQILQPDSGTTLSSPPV

SMILES: COc1cc(-c2ccc(N)c(F)c2)c[nH]c1=O
Activity (Salmonella typhimurium): Toxic

SMILES: CC(C)(c1cc(N)no1)C(F)(F)F
Activity (Salmonella typhimurium): Non-Toxic

SMILES: CCN1CCN(Cc2ccc(N)cc2C(F)(F)F)CC1
Activity (Salmonella typhimurium): Toxic

SMILES: CCOc1cc(-c2ccc(N)cc2)c[nH]c1=O
Activity (Salmonella typhimurium): Toxic

IC50 [1]: > 1000 nM
SMILES: CCN1CCN(Cc2ccc(NC(=O)Nc3ccc(-c4ccnc(NC)c4)cc3)cc2C(F)(F)F)CC1

SMILES: CCOc1cc(-c2ccc(N)c(F)c2)c[nH]c1=O
Activity (Salmonella typhimurium): Toxic

Tmax [2]: 1 h
Tmax [3]: 0 h
Cmax [4]: 12800 ng/mL
solubility kinetic [5]: 21 µM (≈ 9.82 µg/mL)
solubility at 4 h [6]: 0.4 µg/mL (≈ 0.856 µM)
Tmax [7]: 2 h
AUC [8]: 102 ng·h/mL
Cmax [9]: 5520 ng/mL
Kd [10]: 20 nM
Cmax [12]: 3360 ng/mL
Tmax [13]: 7 h
Cmax [14]: 288000 ng/mL
Cmax [15]: 40 ng/mL
Kd [16]: 40 nM
Tmax [17]: 7 h
Cmax [18]: 15700 ng/mL
Tmax [19]: 4 h
SMILES: CCOc1cc(=O)[nH]cc1-c1ccc(CC(=O)Nc2cc(C(C)(C)C(F)(F)F)on2)c(F)c1 [GSK-3179106]
Activity (Rattus norvegicus): Active
Kd [11]: 90 nM
Activity (Salmonella typhimurium): Non-Toxic
